# pIC50: −log10 of the molar value.
# Assays:
# [1] = biological target: T1, Angiotensin-converting enzyme (Mus musculus) (UniProt P09470); assay: (§1) In vivo percent inhibition activity against lung Angiotensin I converting enzyme 2 hr after oral administration of a dose of 2.6 x 10e-5 mol/kg; assay type: functional, organism-based
# T1 sequence (whole entry): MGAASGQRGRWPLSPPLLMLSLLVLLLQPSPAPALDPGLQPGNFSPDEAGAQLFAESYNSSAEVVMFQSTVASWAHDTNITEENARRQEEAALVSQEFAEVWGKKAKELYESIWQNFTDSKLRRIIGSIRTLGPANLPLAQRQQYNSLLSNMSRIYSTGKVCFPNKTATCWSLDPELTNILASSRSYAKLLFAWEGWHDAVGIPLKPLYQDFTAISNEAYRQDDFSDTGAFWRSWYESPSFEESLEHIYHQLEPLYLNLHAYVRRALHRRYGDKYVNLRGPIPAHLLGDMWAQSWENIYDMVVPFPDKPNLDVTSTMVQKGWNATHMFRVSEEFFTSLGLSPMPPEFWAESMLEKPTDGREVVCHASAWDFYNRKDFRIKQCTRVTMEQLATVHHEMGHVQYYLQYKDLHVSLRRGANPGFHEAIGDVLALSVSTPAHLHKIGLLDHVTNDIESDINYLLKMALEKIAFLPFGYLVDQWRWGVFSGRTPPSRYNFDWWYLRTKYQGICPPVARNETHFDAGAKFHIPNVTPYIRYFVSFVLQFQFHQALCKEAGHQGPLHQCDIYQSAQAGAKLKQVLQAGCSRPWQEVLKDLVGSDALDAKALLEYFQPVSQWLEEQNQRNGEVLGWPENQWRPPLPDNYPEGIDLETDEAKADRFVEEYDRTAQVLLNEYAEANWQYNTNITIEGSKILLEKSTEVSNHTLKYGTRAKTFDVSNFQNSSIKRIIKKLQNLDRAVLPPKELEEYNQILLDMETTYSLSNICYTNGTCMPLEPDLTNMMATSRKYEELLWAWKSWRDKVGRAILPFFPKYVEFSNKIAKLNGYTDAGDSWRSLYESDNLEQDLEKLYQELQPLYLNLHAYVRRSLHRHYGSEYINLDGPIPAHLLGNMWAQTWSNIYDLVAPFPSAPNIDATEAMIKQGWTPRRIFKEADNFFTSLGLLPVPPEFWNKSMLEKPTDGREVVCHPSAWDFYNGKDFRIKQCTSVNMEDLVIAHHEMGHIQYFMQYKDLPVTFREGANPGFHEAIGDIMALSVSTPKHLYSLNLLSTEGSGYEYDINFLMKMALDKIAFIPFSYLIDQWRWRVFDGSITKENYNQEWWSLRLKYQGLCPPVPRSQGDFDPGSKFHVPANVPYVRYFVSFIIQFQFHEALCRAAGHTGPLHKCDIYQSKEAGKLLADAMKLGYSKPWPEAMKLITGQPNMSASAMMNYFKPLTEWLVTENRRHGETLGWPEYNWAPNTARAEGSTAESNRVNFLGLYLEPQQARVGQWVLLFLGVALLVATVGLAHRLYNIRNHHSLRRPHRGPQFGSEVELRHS
# Summary of the method: (§2)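 Mice dosed orally in 10% ethanol/10% cremophor/80% water. At 2 h, [3H]trandaloprilate (0.5 µCi) given iv; 15 min later lungs homogenized at 4 °C in 50 mM Tris-HCl pH 8.0 with 1 mM NaCl, centrifuged, and radioactivity counted. Total binding from untreated mice; nonspecific binding from probe coinjected with 1000 equiv captopril.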
# [2] = biological target: T2, Angiotensin-converting enzyme (Rattus norvegicus, UniProt P47820); assay: In vitro inhibition of rat angiotensin I converting enzyme
# T2 sequence (P47820 whole entry): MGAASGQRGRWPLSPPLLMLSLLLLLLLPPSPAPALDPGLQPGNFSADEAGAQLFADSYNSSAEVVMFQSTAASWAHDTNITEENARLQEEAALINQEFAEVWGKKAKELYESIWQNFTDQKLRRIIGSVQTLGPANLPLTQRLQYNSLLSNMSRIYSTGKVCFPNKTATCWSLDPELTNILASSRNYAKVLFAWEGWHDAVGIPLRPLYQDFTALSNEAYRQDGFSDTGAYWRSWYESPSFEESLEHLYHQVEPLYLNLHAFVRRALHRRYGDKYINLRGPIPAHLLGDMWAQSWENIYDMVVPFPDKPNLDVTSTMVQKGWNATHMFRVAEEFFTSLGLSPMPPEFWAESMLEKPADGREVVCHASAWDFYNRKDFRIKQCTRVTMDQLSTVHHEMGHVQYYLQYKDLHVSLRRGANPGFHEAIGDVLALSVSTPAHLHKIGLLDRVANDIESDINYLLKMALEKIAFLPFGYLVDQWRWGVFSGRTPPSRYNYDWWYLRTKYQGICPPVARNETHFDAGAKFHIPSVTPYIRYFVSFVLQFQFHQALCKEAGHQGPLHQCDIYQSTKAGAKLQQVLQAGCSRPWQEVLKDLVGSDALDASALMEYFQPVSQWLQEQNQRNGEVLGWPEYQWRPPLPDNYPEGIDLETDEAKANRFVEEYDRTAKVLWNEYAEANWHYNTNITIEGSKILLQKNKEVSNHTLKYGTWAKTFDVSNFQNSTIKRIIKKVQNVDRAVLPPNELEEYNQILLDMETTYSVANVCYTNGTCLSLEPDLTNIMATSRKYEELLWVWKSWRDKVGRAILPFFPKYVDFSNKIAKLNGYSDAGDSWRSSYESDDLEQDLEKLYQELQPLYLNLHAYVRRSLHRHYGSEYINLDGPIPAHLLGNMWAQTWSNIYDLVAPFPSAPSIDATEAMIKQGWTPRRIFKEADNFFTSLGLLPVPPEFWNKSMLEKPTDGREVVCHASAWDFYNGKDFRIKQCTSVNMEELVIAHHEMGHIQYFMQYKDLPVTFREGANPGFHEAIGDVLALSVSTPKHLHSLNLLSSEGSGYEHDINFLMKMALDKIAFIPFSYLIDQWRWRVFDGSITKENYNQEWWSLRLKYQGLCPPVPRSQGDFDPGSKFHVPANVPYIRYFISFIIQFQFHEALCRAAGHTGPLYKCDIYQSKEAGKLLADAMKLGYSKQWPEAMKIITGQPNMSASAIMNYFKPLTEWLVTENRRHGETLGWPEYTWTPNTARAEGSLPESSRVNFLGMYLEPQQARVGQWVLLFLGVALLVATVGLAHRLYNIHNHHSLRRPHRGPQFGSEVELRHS
# Summary of the method: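 ACE purified from rat testis, 0.02 pmol/100 µL final, preincubated 15 min at 37 °C with varying inhibitor in 50 mM Tris-HCl pH 8.0. N-Cbz-Phe-His-Leu added to 0.05 mM final, 15 min; stopped with 2 M NaOH. His-Leu measured fluorimetrically (ex 365, em 495 nm) against a His-Leu calibration curve. IC50 is the mean ± SEM of three experiments in triplicate.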
# [3] = biological target: T1, Angiotensin-converting enzyme (Mus musculus); assay: as §1; assay type: organism-based; summary of the method: as §2
SMILES,inhibition [1] [%],pIC50 [2],inhibition [3] [%]
O=C(NCC(=O)N1[C@@H](c2ccccc2)CC[C@H]1C(=O)O)[C@@H](S)Cc1ccccc1,63,9.26,–
Cc1ccc([C@H]2CC[C@@H](C(=O)O)N2C(=O)CNC(=O)[C@@H](S)Cc2ccccc2)cc1,42,8.17,–
Cc1ccccc1[C@H]1CC[C@@H](C(=O)O)N1C(=O)CNC(=O)[C@@H](S)Cc1ccccc1,57,8.51,–

# Other lines, results leading:
inhibition [1] [%],pIC50 [2],inhibition [3] [%],SMILES
–,8.30,60,"Cc1ccccc1C1CC[C@@H](C(=O)O)N1C(=O)CNC(=O)[C@@H](S)Cc1ccc(O)cc1 (single isomer, unassigned)"
–,9.15,89,O=C(NCC(=O)N1[C@@H](c2cccc(O)c2)CC[C@H]1C(=O)O)[C@@H](S)Cc1ccc(O)cc1
82,9.22,–,O=C(NCC(=O)N1[C@@H](c2ccccc2O)CC[C@H]1C(=O)O)[C@@H](S)Cc1ccc(O)cc1
33,8.60,–,Cc1ccc([C@H]2CC[C@@H](C(=O)O)N2C(=O)CNC(=O)[C@@H](S)Cc2ccc(O)cc2)cc1

# From ChEMBL document CHEMBL1129041, “Design of orally active dual inhibitors of neutral endopeptidase and angiotensin-converting enzyme with long duration of action” (J Med Chem, 1996)
